pKi: −log10 of the molar value.
Assays:
[1] = molecular target: Delta-type opioid receptor (Rattus norvegicus, UniProt P33533); test: Binding affinity for delta opioid receptor by displacing [3H]DADL was determined
Procedure, shortened: (§1)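 Radioligand displacement binding at opioid receptors, with Ki values derived. Each receptor used its own radioligand: mu was [3H]DAMGO, delta was [3H]DADL and kappa was [3H]U69593.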

[2] = Binding affinity for gamma-S binding assay
[3] = molecular target: Mu-type opioid receptor (Rattus norvegicus, UniProt P33535); test: Binding affinity for mu opioid receptor by displacing [3H]-DAMGO was determined; procedure, shortened: as §1
[4] = Binding affinity for gamma-S binding assay; Inactive
[5] = molecular target: Kappa-type opioid receptor (Cavia porcellus, UniProt P41144); test: Binding affinity for kappa opioid receptor by displacing [3H]U-69593 was determined; procedure, shortened: as §1
Kappa-type opioid receptor, sequence (P41144 whole entry): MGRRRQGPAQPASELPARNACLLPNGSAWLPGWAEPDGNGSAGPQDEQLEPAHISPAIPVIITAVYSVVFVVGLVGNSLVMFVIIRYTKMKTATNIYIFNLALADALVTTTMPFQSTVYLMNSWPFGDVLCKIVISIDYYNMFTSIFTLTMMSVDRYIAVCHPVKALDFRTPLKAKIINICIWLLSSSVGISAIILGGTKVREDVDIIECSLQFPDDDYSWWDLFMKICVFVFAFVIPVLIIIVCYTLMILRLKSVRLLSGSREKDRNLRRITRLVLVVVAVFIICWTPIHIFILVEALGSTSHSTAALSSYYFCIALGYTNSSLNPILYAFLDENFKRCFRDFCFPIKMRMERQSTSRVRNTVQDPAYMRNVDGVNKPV

Mu-type opioid receptor, sequence (P33535 whole entry): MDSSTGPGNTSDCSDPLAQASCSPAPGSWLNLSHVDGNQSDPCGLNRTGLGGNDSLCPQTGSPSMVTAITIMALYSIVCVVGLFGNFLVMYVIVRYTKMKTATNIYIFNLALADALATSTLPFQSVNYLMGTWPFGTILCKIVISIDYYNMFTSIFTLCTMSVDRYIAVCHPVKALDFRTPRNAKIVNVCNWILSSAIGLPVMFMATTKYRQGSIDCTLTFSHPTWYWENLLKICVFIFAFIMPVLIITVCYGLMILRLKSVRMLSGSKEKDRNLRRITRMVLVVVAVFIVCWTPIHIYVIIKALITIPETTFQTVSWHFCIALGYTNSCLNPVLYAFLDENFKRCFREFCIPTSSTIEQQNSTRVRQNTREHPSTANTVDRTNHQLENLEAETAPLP
Delta-type opioid receptor, sequence (P33533 whole entry): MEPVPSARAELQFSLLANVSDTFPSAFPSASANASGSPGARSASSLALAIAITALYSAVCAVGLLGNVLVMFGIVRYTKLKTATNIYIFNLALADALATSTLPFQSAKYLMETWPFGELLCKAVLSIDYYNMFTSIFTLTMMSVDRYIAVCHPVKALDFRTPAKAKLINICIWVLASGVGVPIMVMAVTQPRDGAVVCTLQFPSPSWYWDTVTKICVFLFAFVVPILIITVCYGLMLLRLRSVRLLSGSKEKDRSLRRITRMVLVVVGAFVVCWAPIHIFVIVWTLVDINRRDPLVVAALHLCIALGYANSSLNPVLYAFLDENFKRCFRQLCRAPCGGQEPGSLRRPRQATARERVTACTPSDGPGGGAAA

Row | SMILES | pKi [1] | pKi [2] | pKi [3] | pKi [4] | pKi [5]
1 | CN1CC[C@]23c4c5ccc(O)c4O[C@H]2c2[nH]c4ccccc4c2C[C@H]3[C@H]1C5 | 8.62 | 7.82 | – | – | –
2 | C[C@H]1c2c([nH]c3ccccc23)[C@@H]2Oc3c(O)ccc4c3C23CCN(C)C(C4)C13 (some centres not stated) [Indole Derivative] | 9.15 | 7.31 | 6.62 | – | –
3 | COc1ccc2c3c1O[C@H]1c4[nH]c5ccccc5c4[C@H](C)C4C(C2)N(C)CCC341 (some centres not stated) [Indole Derivative] | 7.57 | 6.48 | < 5.32 | – | –
4 | COc1ccc2c3c1O[C@H]1c4[nH]c5ccccc5c4CC4C(C2)N(C)CCC341 (some centres not stated) [Indole Derivative] | 7.02 | 6.54 | < 5.30 | – | –
5 | CCCC[C@H]1c2c([nH]c3ccccc23)[C@@H]2Oc3c(OC)ccc4c3C23CCN(C)C(C4)C13 (some centres not stated) [Indole Derivative] | 6.43 | – | < 5.37 | < 6.12 | –
6 | C/C=C/C(=O)N1CCC23c4c5ccc(O)c4O[C@H]2c2[nH]c4ccccc4c2[C@H](C)C3C1C5 (some centres not stated) | 8.64 | – | – | – | 6.92
7 | CCCC[C@H]1c2c([nH]c3ccccc23)[C@@H]2Oc3c(O)ccc4c3C23CCN(C)C(C4)C13 (some centres not stated) [Indole Derivative] | 7.66 | 7.34 | 5.96 | – | –
8 | C[C@H]1c2c([nH]c3ccccc23)[C@@H]2Oc3c(O)ccc4c3C23CCN(CC2CC2)C(C4)C13 (some centres not stated) | 8.64 | – | 7.18 | – | 7.44
